Measured values taken from paper PMC12004261 (RSC Medicinal Chemistry, 2025).
Entries after “also recorded” stand apart in the source; their conditions may differ.

What was measured:
[1] = biological target: CBD brain tissue homogenates (Homo sapiens, UniProt P10636); test: Saturation binding assay of [^3H]M503-1619 in CBD brain tissue homogenates
In short: (§1)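 Frozen brain homogenate in pH 7.0 PBS, diluted to a final 100 μg tissue per mL. Contained ~1 nM tritiated test compound plus 0.2–1000 nM unlabelled compound and 0.25% DMSO (final). Incubated 60 min at room temperature, GF/B filtration, three PBS washes, scintillation counting after standing overnight. Nondisplaceable binding set with ~1 μM unlabelled compound; bound corrected for diluted specific activity. KD from Scatchard slope, Bmax from x-intercept; at least triplicate.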

[2] = biological target: AD brain tissue homogenates; test: Saturation binding assay of [^3H]M503-1619 in AD brain tissue homogenates; design: species or system human; conditions: AD tissue (n = 4), mean ± SD
In short: as §1

[3] = biological target: PSP brain tissue homogenates (Homo sapiens, UniProt P10636); test: Saturation binding assay of [^3H]M503-1619 in PSP brain tissue homogenates
Chain of PSP brain tissue homogenates (P10636 561-698 limits assumed): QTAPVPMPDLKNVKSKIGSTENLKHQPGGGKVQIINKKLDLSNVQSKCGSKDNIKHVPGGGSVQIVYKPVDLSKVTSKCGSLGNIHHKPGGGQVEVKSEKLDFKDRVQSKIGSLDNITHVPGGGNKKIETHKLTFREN
In short: as §1

[4] = Radiometabolite study of venous blood plasma; assay type: in vivo, rhesus monkey; conditions: 7.5 min post-injection
In short: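 Plasma from a 26-year-old male rhesus macaque was sampled during a PET scan after IV injection of 105 MBq of the 11C-labelled test compound. The animal was anaesthetised with ketamine/dexmedetomidine and maintained on isoflurane. Venous blood was spun 5 min at 3000g and the plasma deproteinised with acetonitrile 1:1. Reverse-phase C18 HPLC used 65% 0.1 M ammonium formate/35% acetonitrile at 1.2 mL min−1. An in-line radio-detector measured parent fraction by standard retention time.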

[5] = Brain PET imaging study; assay type: in vivo, cynomolgus macaque; conditions: cynomolgus monkey
In short: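 Male cynomolgus macaque (8.5 kg), ketamine 10–20 mg kg−1 induction, kept on 40% N2O/60% O2 with 1.0–1.5% isoflurane. After a positioning scan and a 45 min transmission scan for attenuation, ~350 MBq of the 11C-labelled test compound was given by limb-vein catheter. Two-hour dynamic scan, filtered back projection with corrections, co-registration to a monkey MRI template, whole-brain VOI. SUV normalised to body weight and injected dose.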

[6] = biological target: PD brain tissue homogenates (Homo sapiens, UniProt P37840); test: Saturation binding assay of [^3H]M503-1619 in PD brain tissue homogenates
In short: as §1

[7] = biological target: α-Syn (Lewy bodies in PD, GCIs in MSA) (Homo sapiens, UniProt P37840); test: Nuclear emulsion; assay type: binding; conditions: 5 nM and 15 nM, listed as [^3H]M503-1619
In short: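 Fresh-frozen PD and MSA cryosections (16 μm) were quenched for lipofuscin with TrueBlack in 70% EtOH and immunostained for pS129 α-Syn. Sections were incubated with 5 or 15 nM tritiated test compound in 30 mM Tris–HCl pH 7.4 for 2 h at 37 °C, then given graded Tris/ethanol washes. Emulsion-dipped slides were exposed 4 days in the dark and developed. Silver grains were imaged by brightfield alongside fluorescence.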

[8] = Total-body PET imaging study; assay type: in vivo, rhesus macaque; conditions: rhesus monkey
[9] = biological target: synthetic α-Syn fibrils (Homo sapiens, UniProt P37840); test: Saturation binding assay of [^3H]M503-1619 in α-Syn fibrils

Chain of CBD brain tissue homogenates (P10636 561-708 limits assumed): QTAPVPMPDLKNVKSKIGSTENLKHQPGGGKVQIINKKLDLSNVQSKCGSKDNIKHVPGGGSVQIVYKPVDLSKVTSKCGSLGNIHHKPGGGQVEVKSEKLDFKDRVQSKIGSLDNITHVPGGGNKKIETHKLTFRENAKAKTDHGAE

COc1ccc(NC(=O)c2cnc(N3CCN(c4ccccn4)CC3)nc2N)cc1 [M503-1619, 4-Amino-N-(4-methoxyphenyl)-2-(4-(pyridin-2-yl)piperazin-1-yl)pyrimidine-5-carboxamide]
Kd [1]: 94 ± 13 nM
Bmax ([1]; CBD tissue (n = 3)): 540 ± 130 nM
Kd [2]: 37 ± 2 nM
Kd [3]: 55 ± 3 nM
Bmax ([3]; PSP tissue (n = 4)): 399 ± 24 nM
Parent (%) [4]: 57%
Time of peak uptake of the whole brain [5]: 2 to 3 min
Whole brain peak to 60 min ratio [5]: 3.2
Peak uptake of the whole brain, standardized uptake value (SUV) ([5]; whole brain): 2.3
Kd [6]: 2.5 ± 0.3 nM
Bmax ([6]; PD tissue (n = 4)): 59 ± 10 nM
Selectivity vs. tau ([6]; α-Syn vs. tau): 10–20 fold
High-resolution autoradiography: binding to GCIs ([7]; MSA brain tissue sections): not to GCIs present in MSA; also recorded: not on GCIs in MSA brain
High-resolution autoradiography: binding to Lewy bodies ([7]; PD brain tissue sections): target engagement of [^3H]M503-1619 to Lewy bodies in PD brain; also recorded: accumulation of silver grains on Lewy bodies in PD
Time of peak uptake of the whole brain [8]: 2 to 3 min
Whole brain peak to 60 min ratio [8]: 3.2
Peak uptake of the whole brain, standardized uptake value (SUV) ([8]; whole brain): 2.5
Kd [9]: 4.4 ± 1 nM
Bmax ([9]; α-Syn fibrils (n = 4)): 1156 ± 112 nM
